Measured values: ChEMBL document CHEMBL1121364, “Nucleoside conjugates as potential antitumor agents. 3. Synthesis and antitumor activity of 1-(beta-D-arabinofuranosyl)cytosine conjugates of corticosteroids” (1980)

Assays:
L1210 [1] = test: Antitumor activity in the mice with intraperitoneal implanted L1210 lymphoid leukemia at the dose 18 and 27.7 mg/kg/day x 5 was determined as percentage increase in the life span as compared with control tumor bearers; format: functional, Mus musculus
Outline: (§1)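 Female C3D2F1/J mice (C3H/HeJ × DBA/2J), groups of six to eight, average weight 25 g. Each mouse got 1 × 10^6 L1210 ascites cells ip, taken from DBA/2Ha donor mice bearing 3-5 day tumors. Compound was dissolved in 0.154 N NaOH and neutralized with 0.154 N HCl (final 0.9% NaCl). Dosed ip daily ×5, starting 24 h after implant. Recorded body weight change on day 8, survival range, median survival and 30-day survivors. ILS = (T/C − 1) × 100.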

L1210 [2] = test: Antitumor activity in the mice with intraperitoneal implanted L1210 lymphoid leukemia at the dose 9.2 and 13.2 mg/kg/day x 5 was determined and number of animals survived on 30 th day were reported; 0/6; format: functional, Mus musculus
Outline: (§2)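 C3D2F1/J female mice (C3H/HeJ female × DBA/2J male), groups of six to eight, average weight 25 g. Inoculated ip with 1 × 10^6 L1210 ascites cells taken from DBA/2Ha donor mice bearing 3-5 day old tumors. Compounds were dissolved in 0.154 N NaOH, neutralized with 0.154 N HCl (final 0.9% NaCl), and given ip daily for 5 days from 24 h post-implant. Median survival T/C; ILS = (T/C − 1) × 100; 30-day survivors counted.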

L1210 [3] = test: Antitumor activity in the mice with intraperitoneal implanted L1210 lymphoid leukemia at the dose 18 and 27.7 mg/kg/day x 5 was determined and number of animals survived on 30 th day were reported; 0/8; format: functional, Mus musculus; outline: as §1
L1210 [4] = test: Antitumor activity in mice with intraperitoneal implanted L1210 lymphoid leukemia at the dose 9.2 and 13.2 mg/kg/day x 5 was determined as weight change (g/mouse) on 8th day; format: functional
Outline: (§3)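 C3D2F1/J female mice (C3H/HeJ × DBA/2J), groups of six to eight, average 25 g, inoculated ip with 1 × 10^6 L1210 ascites cells taken from DBA/2Ha donor mice carrying 3-5 day tumors. Compound dissolved in 0.154 N NaOH, then neutralized with 0.154 N HCl to give 0.9% NaCl. Given ip daily for 5 consecutive days starting 24 h after implantation. Body weight change per mouse recorded on day 8.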

L1210 [5] = test: Antitumor activity in the mice with intraperitoneal implanted L1210 lymphoid leukemia at the dose of 18 and 27.7 mg/kg/day x 5 was determined as mean survival of treated group compared to untreated; 13/9; format: functional, Mus musculus; outline: as §2
L1210 [6] = test: Antitumor activity in the mice with intraperitoneal implanted L1210 lymphoid leukemia at the dose 9.2 and 13.2 mg/kg/day x 5 was determined as Survival time in days; Range is 11-28 days; format: functional, Mus musculus; outline: as §2
L1210 [7] = test: Antitumor activity in the mice with intraperitoneal implanted L1210 lymphoid leukemia at the dose 9.2 and 13.2 mg/kg/day x 5 was determined as percentage increase in the life span as compared with control tumor bearers; format: functional, Mus musculus; outline: as §2
L1210 [8] = test: Antitumor activity in the mice with intraperitoneal implanted L1210 lymphoid leukemia at the dose of 9.2 and 13.2 mg/kg/day x 5 was determined as mean survival of treated group compared to untreated; 15/11; format: functional, Mus musculus
L1210 [9] = test: Antitumor activity in mice with intraperitoneal implanted L1210 lymphoid leukemia at the dose 18 and 27.7 mg/kg/day x 5 was determined as weight change (g/mouse) on 8th day; format: functional; outline: as §3
L1210 [10] = test: Antitumor activity in the mice with intraperitoneal implanted L1210 lymphoid leukemia at the dose 18 and 27.7 mg/kg/day x 5 was determined as Survival time in days; Range is 9-17 days; format: functional, Mus musculus; outline: as §1
L1210 [11] = test: Antitumor activity in mice with intraperitoneal implanted L1210 lymphoid leukemia at the dose 5 mg/kg/day x 5 was determined as weight change (g/mouse) on 8th day; format: functional; outline: as §3
L1210 [12] = test: Antitumor activity in the mice with intraperitoneal implanted L1210 lymphoid leukemia at the dose 5 mg/kg/day x 5 was determined and number of animals survived on 30 th day were reported; 0/7; format: functional, Mus musculus; outline: as §1
L1210 [13] = test: Antitumor activity in the mice with intraperitoneal implanted L1210 lymphoid leukemia at the dose 18.2 mg/kg/day x 5 was determined as percentage increase in the life span as compared with control tumor bearers; format: functional; settings: Mus musculus, L1210, ip; outline: as §1
L1210 [14] = test: Antitumor activity in mice with intraperitoneal implanted L1210 lymphoid leukemia at the dose 18.2 mg/kg/day x 5 was determined as weight change (g/mouse) on 8th day; format: functional; outline: as §3
L1210 [15] = test: Antitumor activity in mice with intraperitoneal implanted L1210 lymphoid leukemia at the dose 9.2 mg/kg/day x 5 was determined as weight change (g/mouse) on 8th day; format: functional; outline: as §3
L1210 [16] = test: Antitumor activity in the mice with intraperitoneal implanted L1210 lymphoid leukemia at the dose of 18.2 mg/kg/day x 5 was determined as mean survival of treated group compared to untreated; 14.5/10; format: functional, Mus musculus; outline: as §2
L1210 [17] = test: Antitumor activity in the mice with intraperitoneal implanted L1210 lymphoid leukemia at the dose 9.2 mg/kg/day x 5 was determined as Survival time in days; Range is 14-42 days; format: functional, Mus musculus; outline: as §2
L1210 [18] = test: Antitumor activity in mice with intraperitoneal implanted L1210 lymphoid leukemia at the dose 25 mg/kg/day x 5 was determined as weight change (g/mouse) on 8th day; format: functional; outline: as §3
L1210 [19] = test: Antitumor activity in the mice with intraperitoneal implanted L1210 lymphoid leukemia at the dose 18.2 mg/kg/day x 5 was determined and number of animals survived on 30 th day were reported; 0/8; format: functional, Mus musculus; outline: as §1
L1210 [20] = test: Antitumor activity in the mice with intraperitoneal implanted L1210 lymphoid leukemia at the dose of 5 mg/kg/day x 5 was determined as mean survival of treated group compared to untreated; 13.5/9; format: functional, Mus musculus; outline: as §2
L1210 [21] = test: Antitumor activity in the mice with intraperitoneal implanted L1210 lymphoid leukemia at the dose 25 mg/kg/day x 5 was determined as Survival time in days; Range is 9-16 days; format: functional, Mus musculus; outline: as §1
L1210 [22] = test: Antitumor activity in the mice with intraperitoneal implanted L1210 lymphoid leukemia at the dose 25 mg/kg/day x 5 was determined as percentage increase in the life span as compared with control tumor bearers; format: functional; settings: Mus musculus, L1210, ip; outline: as §1
L1210 [23] = test: Antitumor activity in the mice with intraperitoneal implanted L1210 lymphoid leukemia at the dose 5 mg/kg/day x 5 was determined as percentage increase in the life span as compared with control tumor bearers; format: functional; settings: Mus musculus, L1210, ip; outline: as §1
L1210 [24] = test: Antitumor activity in the mice with intraperitoneal implanted L1210 lymphoid leukemia at the dose 5 mg/kg/day x 5 was determined as Survival time in days; Range is 9-22 days; format: functional, Mus musculus; outline: as §1
L1210 [25] = test: Antitumor activity in the mice with intraperitoneal implanted L1210 lymphoid leukemia at the dose 18.2 mg/kg/day x 5 was determined as Survival time in days; Range is 10-19 days; format: functional, Mus musculus; outline: as §1
L1210 [26] = test: Antitumor activity in the mice with intraperitoneal implanted L1210 lymphoid leukemia at the dose 9.2 mg/kg/day x 5 was determined as percentage increase in the life span as compared with control tumor bearers; format: functional; settings: Mus musculus, L1210, ip; outline: as §2
L1210 [27] = test: Antitumor activity in the mice with intraperitoneal implanted L1210 lymphoid leukemia at the dose 9.2 mg/kg/day x 5 was determined and number of animals survived on 30 th day were reported; 1/7; format: functional, Mus musculus; outline: as §2
L1210 [28] = test: Antitumor activity in the mice with intraperitoneal implanted L1210 lymphoid leukemia at the dose of 9.2 mg/kg/day x 5 was determined as mean survival of treated group compared to untreated; 17/9; format: functional, Mus musculus
L1210 [29] = test: Antitumor activity in the mice with intraperitoneal implanted L1210 lymphoid leukemia at the dose 25 mg/kg/day x 5 was determined and number of animals survived on 30 th day were reported; 0/8; format: functional, Mus musculus; outline: as §1

## C[C@H]1C[C@@H]2[C@H]([C@@H](O)C[C@@]3(C)[C@H]2CC[C@]3(O)C(=O)CO)[C@@]2(C)C=CC(=O)C=C12.Nc1ccn([C@@H]2O[C@H](CO)[C@@H](O)[C@@H]2O)c(=O)n1
L1210 [1]
  ILS: 44%
L1210 [2]
  Survivors: 0
L1210 [3]
  Survivors: 0
L1210 [4]
  Weight change: -2.38 g mouse-1
L1210 [5]
  T/C: 13
L1210 [6]
  Survival time: 11 days
L1210 [7]
  ILS: 36%
L1210 [8]
  T/C: 15
L1210 [9]
  Weight change: -1.38 g mouse-1
L1210 [10]
  Survival time: 9 days

## Nc1ccn([C@@H]2O[C@H](CO)[C@@H](O)[C@@H]2O)c(=O)n1 [CYTARABINE]
L1210 [11]
  Weight change: 2 g mouse-1
L1210 [12]
  Survivors: 0
L1210 [13]
  ILS at 18.2 mg/kg/day: 45%
L1210 [14]
  Weight change: -3.64 g mouse-1
L1210 [15]
  Weight change: -0.63 g mouse-1
L1210 [16]
  T/C: 14.5
L1210 [17]
  Survival time: 14 days
L1210 [18]
  Weight change: -3.8 g mouse-1
L1210 [19]
  Survivors: 0
L1210 [20]
  T/C: 13.5
L1210 [21]
  Survival time: 9 days
L1210 [22]
  ILS at 25 mg/kg/day: 19%
L1210 [23]
  ILS at 5 mg/kg/day: 50%
L1210 [24]
  Survival time: 9 days
L1210 [25]
  Survival time: 10 days
L1210 [26]
  ILS at 9.2 mg/kg/day: 89%
L1210 [27]
  Survivors: 1
L1210 [28]
  T/C: 17
L1210 [29]
  Survivors: 0
